From ChEMBL document CHEMBL4765491, “Discovery of Potent and Selective Methylenephosphonic Acid CD73 Inhibitors” (J Med Chem, 2021) come the findings set out here.

Structures are written as SMILES. Where only a bound is given, the exact number is not on record here.

The target of data set [1] is 5'-nucleotidase (Homo sapiens, UniProt P21589). Kind of data set: Inhibition of human CD73 expressed in CHO cells incubated for 60 mins before addition of AMP and further incubated for 60 mins by colorimetric assay. The format is cell-based. The essentials:
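Thawed stable CD73-CHO cells in HEPES pH 7.4 saline buffer with 0.1% glucose, 1500 cells/well. Preincubated 60 min at 37 °C with 16-point 1:3 compound dilutions (final 100–0 or 0.1–0 μM; 10 or 2% DMSO). 25 μM AMP then added, 60 min at 37 °C/5% CO2. Supernatant phosphate measured with PiColorLock Gold. Activity normalized to DMSO and no-cell wells. IC50 from a four-parameter fit.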

The nature of data set [2]: Half life in Sprague-Dawley rat at 0.25 to 0.5 mg/kg, iv measured up to 24 hrs by LC-MS/MS analysis. To be noted: in vivo, dose 0.25-0.5 mg/kg. The format is ADME, organism-based. The gist of the method: (§1)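 Male SD rats (0.27–0.30 kg), acclimated. Single IV bolus via femoral vein at 0.25 or 0.5 mg/kg in 31.6% DMA/36.8% ethanol/31.6% PEG. Jugular blood at predose, 5, 15, 30 min, 1, 2, 4, 6, 8, 24 h, collected into K2-EDTA; plasma spun at 4 °C, stored −80 °C until analysis.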

The nature of data set [3]: Clearance in Sprague-Dawley rat at 0.25 to 0.5 mg/kg, iv measured up to 24 hrs by LC-MS/MS analysis. Type of data set: ADME, organism-based. The settings on record: in vivo, dose 0.25-0.5 mg/kg. The gist of the method:
as §1

Chain of 5'-nucleotidase (P21589 whole entry): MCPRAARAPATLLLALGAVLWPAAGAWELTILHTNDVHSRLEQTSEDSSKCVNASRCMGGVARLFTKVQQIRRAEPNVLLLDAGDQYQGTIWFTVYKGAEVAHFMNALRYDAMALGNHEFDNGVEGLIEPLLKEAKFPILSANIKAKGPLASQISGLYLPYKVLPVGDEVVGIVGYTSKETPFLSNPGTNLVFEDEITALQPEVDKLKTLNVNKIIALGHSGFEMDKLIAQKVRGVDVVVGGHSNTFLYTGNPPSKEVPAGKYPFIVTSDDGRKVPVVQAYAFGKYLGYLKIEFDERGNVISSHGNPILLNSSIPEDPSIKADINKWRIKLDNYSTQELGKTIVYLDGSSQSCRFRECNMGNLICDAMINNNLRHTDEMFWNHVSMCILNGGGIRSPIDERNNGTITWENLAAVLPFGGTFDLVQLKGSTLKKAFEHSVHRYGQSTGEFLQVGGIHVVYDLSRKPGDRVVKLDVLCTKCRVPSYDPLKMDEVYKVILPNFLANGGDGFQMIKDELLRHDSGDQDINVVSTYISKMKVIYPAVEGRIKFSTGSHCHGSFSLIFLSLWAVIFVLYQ

In the case of `O=P(O)(O)COC[C@H]1O[C@@H](n2cnc3c(NCCc4ccccc4)nc(Cl)nc32)[C@H](O)[C@@H]1O`, in data set [1], it took 105 nM to reach half-maximal inhibition (IC50). For the compound `C[C@@H](Nc1nc(Cl)nc2c1ncn2[C@@H]1O[C@H](COCP(=O)(O)O)[C@@H](O)[C@H]1O)c1ccccc1`, the IC50 in data set [1] is 156 nM. In data set [1], `COc1ccccc1CCNc1nc(Cl)nc2c1ncn2[C@@H]1O[C@H](COCP(=O)(O)O)[C@@H](O)[C@H]1O` yielded an IC50 of 173 nM. In data set [1], `O=C(O)C(OC[C@H]1O[C@@H](n2cnc3c(NCc4ccccc4)nc(Cl)nc32)[C@H](O)[C@@H]1O)P(=O)(O)O` (stereo partly specified) returned an IC50 of 110 nM. The same measure, in the same setting: with `O=P(O)(O)COC[C@H]1O[C@@H](n2cnc3c(NCc4ccccc4Cl)nc(Cl)nc32)[C@H](O)[C@@H]1O` the figure was 46 nM. Same read-out and setting: with `CN(Cc1ccccc1Cl)c1nc(Cl)nc2c1ncn2[C@@H]1O[C@H](COCP(=O)(O)O)[C@@H](O)[C@H]1O` the figure was 46 nM; with `Cc1ccccc1-c1nc(NC2CCCC2)c2ncn([C@@H]3O[C@H](COCP(=O)(O)O)[C@@H](O)[C@H]3O)c2n1`, 3500 nM; with `O=P(O)(O)OP(=O)(O)OC[C@H]1O[C@@H](n2cnc3c(NCc4ccccc4)nc(Cl)nc32)[C@H](O)[C@@H]1O`, 0.4 nM. Compound `C[C@H](Nc1nc(Cl)nc2c1cnn2[C@@H]1O[C@H](COCP(=O)(O)O)[C@@H](O)[C@H]1O)c1ccc(F)cc1` showed a half-life in data set [2] of 4.5 h. The compound also gave a clearance in data set [3] of 0.333 mL/min/kg. `O=P(O)(O)COC[C@H]1O[C@@H](n2cnc3c(N4CCOCC4)nc(Cl)nc32)[C@H](O)[C@@H]1O`: half-maximal inhibition in data set [1] (IC50) required 148 nM. Same read-out and setting: with `O=P(O)(O)COC[C@H]1O[C@@H](n2cnc3c(NC4CCC4)nc(Cl)nc32)[C@H](O)[C@@H]1O` the figure was 83 nM.

The compound `C[C@H](Nc1nc(Cl)nc2c1ncn2[C@@H]1O[C@H](COCP(=O)(O)O)[C@@H](O)[C@H]1O)c1ccccc1` had a half-life in data set [2] of 1.2 h. In data set [3], this compound showed a clearance of 2.33 mL/min/kg. In data set [1], this compound came in with an IC50 of 65 nM.

`O=P(O)(O)COC[C@H]1O[C@@H](n2cnc3c(NCC4CCCC4)nc(Cl)nc32)[C@H](O)[C@@H]1O`: in data set [1], the IC50 came to 124 nM. In data set [2], `O=P(O)(O)COC[C@H]1O[C@@H](n2cnc3c(NC4CCCC4)nc(Cl)nc32)[C@H](O)[C@@H]1O` showed a half-life of 0.97 h. This compound had a clearance in data set [3] of 6.17 mL/min/kg. In addition, the IC50 in data set [1] amounted to 26 nM. With `O=C(O)C(OC[C@H]1O[C@@H](n2cnc3c(NCc4ccccc4)nc(Cl)nc32)[C@H](O)[C@@H]1O)C(=O)O`, the IC50 in data set [1] is 1000 nM. Still for that read-out and setting: the figure for `O=P(O)(O)COC[C@H]1O[C@@H](n2cnc3c(NC4CCCC4)cc(Cl)nc32)[C@H](O)[C@@H]1O` is 33 nM. In data set [1], `O=P(O)(O)COC[C@H]1O[C@@H](n2ncc3c(NC4CCCC4)cc(Cl)nc32)[C@H](O)[C@@H]1O` had an IC50 of 4.5 nM. Still for that read-out and setting: the figure for `O=P(O)(O)COC[C@H]1O[C@@H](n2cnc3c(NCc4ccccn4)nc(Cl)nc32)[C@H](O)[C@@H]1O` is 382 nM; for `O=P(O)(O)COC[C@H]1O[C@@H](n2cnc3c(NC4CCCC4)nc(-c4ccccc4)nc32)[C@H](O)[C@@H]1O` it is 245 nM; for `O=P(O)(O)COC[C@H]1O[C@@H](n2cnc3c(N4CCCC4)nc(Cl)nc32)[C@H](O)[C@@H]1O` it is 45 nM. On the same count and under the same terms, the figure for `COCc1nc(NC2CCCC2)c2ncn([C@@H]3O[C@H](COCP(=O)(O)O)[C@@H](O)[C@H]3O)c2n1` is 118 nM; for `O=P(O)(O)COC[C@H]1O[C@@H](n2cnc3c(NC4CC4)nc(Cl)nc32)[C@H](O)[C@@H]1O` it is 588 nM; for `CC(C)Nc1nc(Cl)nc2c1ncn2[C@@H]1O[C@H](COCP(=O)(O)O)[C@@H](O)[C@H]1O` it is 192 nM. Consider `Cn1cc(CNc2nc(Cl)nc3c2ncn3[C@@H]2O[C@H](COCP(=O)(O)O)[C@@H](O)[C@H]2O)cn1`, for which the IC50 in data set [1] was 201 nM. On the same count and under the same terms, the figure for `O=P(O)(O)CCCOC[C@H]1O[C@@H](n2cnc3c(NCc4ccccc4)nc(Cl)nc32)[C@H](O)[C@@H]1O` is more than 10000 nM. Compound `O=P(O)(O)COC[C@H]1O[C@@H](n2cnc3c(NC4CCCC4)nc(COC4CCNC4)nc32)[C@H](O)[C@@H]1O` (stereo partly specified) returned a concentration for half-maximal inhibition (IC50) in data set [1] of more than 10000 nM. In data set [1], `O=P(O)(O)COC[C@H]1O[C@@H](n2cnc3c(NCc4ccccc4)nc(Cl)nc32)[C@H](O)[C@@H]1O` showed an IC50 of 58 nM.

In the case of `O=P(O)(O)COC[C@H]1O[C@@H](n2cnc3c(NCCc4ccccc4F)nc(Cl)nc32)[C@H](O)[C@@H]1O`, in data set [1], the IC50 amounted to 121 nM.

Regarding `O=P(O)(O)COC[C@H]1O[C@@H](n2cnc3c(N[C@@H]4CCOC4)nc(Cl)nc32)[C@H](O)[C@@H]1O`, the IC50 in data set [1] was determined as 84 nM. As for `Cn1cnnc1CNc1nc(Cl)nc2c1ncn2[C@@H]1O[C@H](COCP(=O)(O)O)[C@@H](O)[C@H]1O`, the IC50 in data set [1] was determined as 3200 nM. In turn, `C[C@H](Nc1cc(Cl)nc2c1cnn2[C@@H]1O[C@H](COCP(=O)(O)O)[C@@H](O)[C@H]1O)c1ccc(F)cc1` had a half-life in data set [2] of 4 h. This compound also showed a clearance in data set [3] of 0.3 mL/min/kg.

On to `C[C@H](Nc1nc(Cl)nc2c1cnn2[C@@H]1O[C@H](COCP(=O)(O)O)[C@@H](O)[C@H]1O)c1ccccc1`, for which the half-life in data set [2] is 2.4 h. For the same compound, the clearance in data set [3] was 0.517 mL/min/kg. For the compound `O=P(O)(O)COC[C@H]1O[C@@H](n2cnc3c(NC4CCCC4)nc(COc4ccccc4)nc32)[C@H](O)[C@@H]1O`, in data set [1], the IC50 turned out to be 13 nM. The compound `O=P(O)(O)CCOC[C@H]1O[C@@H](n2cnc3c(NCc4ccccc4)nc(Cl)nc32)[C@H](O)[C@@H]1O` registered a concentration for half-maximal inhibition (IC50) in data set [1] of more than 10000 nM.

In general, IC50 refers to the point on the concentration scale where inhibition reaches its midpoint. Low readings indicate higher potency, high ones lower potency. Broadly, the half-life is the time needed for the level to fall by half in the phase considered. Higher therefore signals slow decline. For orientation: clearance means a measure of how efficiently the substance is removed, as volume per time.
